In ChEMBL document CHEMBL2401699, “4-Amino-7-chloroquinolines: probing ligand efficiency provides botulinum neurotoxin serotype A light chain inhibitors with significant antiprotozoal activity” (J Med Chem, 2013):

Tests used:
Plasmodium falciparum [1] = experiment: Antimalarial activity against multi drug resistant Plasmodium falciparum TM91C235 after 72 hrs by MSF assay; assay type: functional, organism-based; conditions: TM91C235, 72 h
Plasmodium falciparum [2] = experiment: Antimalarial activity against chloroquine-resistant Plasmodium falciparum W2 after 72 hrs by MSF assay; assay type: functional, organism-based; conditions: W2, 72 h
Plasmodium falciparum [3] = experiment: Antimalarial activity against chloroquine-sensitive Plasmodium falciparum D6 after 72 hrs by MSF assay; assay type: functional, organism-based; conditions: D6, 72 h
[4] = molecular target: Botulinum neurotoxin type A (Clostridium botulinum) (UniProt P0DPI0); experiment: Inhibition of Clostridium botulinum recombinant BoNT/A light chain at […] by reverse-phase HPLC analysis
Summary of the method: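 Recombinant BoNT/A light chain was tested with a synthetic SNAP-25 187–203 peptide substrate (N-acetylated, C-aminated). The mix held 40 mM HEPES-0.05% Tween pH 7.3, 0.5 mg/ml BSA, 1 mM DTT, excess zinc and 20 µM inhibitor, at 37 °C, quenched with TFA. Cleaved and uncleaved peptide were separated by reverse-phase HPLC, and peak areas gave reaction rates and % inhibition.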

Plasmodium falciparum [5] = experiment: Antimalarial activity against multidrug-resistant Plasmodium falciparum TM90C2B after 72 hrs by MSF assay; assay type: functional, organism-based
HepG2 = experiment: Cytotoxicity against human HepG2 cells after 48 hrs by MTT assay; assay type: cell-based; conditions: HepG2, 48 h
[6] = Selectivity index, ratio of IC50 for human HepG2 cells to IC50 for Plasmodium falciparum D2; assay type: toxicity, cell-based; conditions: read-out: Ratio IC50
[7] = Selectivity index, ratio of IC50 for human HepG2 cells to IC50 for Plasmodium falciparum TM91C235; assay type: toxicity, cell-based; conditions: read-out: Ratio IC50
[8] = Selectivity index, ratio of IC50 for human HepG2 cells to IC50 for Plasmodium falciparum W2; assay type: toxicity, cell-based; conditions: read-out: Ratio IC50
[9] = (§1) Half life in mouse liver microsomes at 10 uM by LC-MS/MS analysis; assay type: ADME, Microsome; conditions: liver microsomes
[10] = (§2) Half life in human liver microsomes at 10 uM by LC-MS/MS analysis; assay type: ADME, Microsome; conditions: liver microsomes
Plasmodium falciparum [11] = experiment: Antimalarial activity against multidrug-resistant Plasmodium falciparum TM90C2A after 72 hrs by MSF assay; assay type: functional, organism-based
Summary of the method: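 P. falciparum cultures at late-ring or early-trophozoite stage, 0.3% starting parasitemia and 2% hematocrit, were grown in plates predosed with quadruplicate 12-point two-fold dilutions in DMSO (final […]). Incubation was 72 h at 37 °C in 5% CO2/5% O2/90% N2. Lysis buffer with SYBR Green I (final 10x) was added, then 24 h dark at room temperature and fluorescence read. IC50/IC90 came from sigmoidal variable-slope nonlinear regression.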

Plasmodium falciparum [12] = experiment: Ratio of mefloquine IC50 to compound IC50 against Plasmodium falciparum TM91C235; assay type: functional
Liver = experiment: as §1; assay type: ADME, Microsome; conditions: microsomes, 10 µM
Liver microsomes = experiment: as §2; assay type: ADME, Microsome; conditions: microsomes, 10 µM

Botulinum neurotoxin type A (Clostridium botulinum), sequence (P0DPI0 2-448 limits assumed): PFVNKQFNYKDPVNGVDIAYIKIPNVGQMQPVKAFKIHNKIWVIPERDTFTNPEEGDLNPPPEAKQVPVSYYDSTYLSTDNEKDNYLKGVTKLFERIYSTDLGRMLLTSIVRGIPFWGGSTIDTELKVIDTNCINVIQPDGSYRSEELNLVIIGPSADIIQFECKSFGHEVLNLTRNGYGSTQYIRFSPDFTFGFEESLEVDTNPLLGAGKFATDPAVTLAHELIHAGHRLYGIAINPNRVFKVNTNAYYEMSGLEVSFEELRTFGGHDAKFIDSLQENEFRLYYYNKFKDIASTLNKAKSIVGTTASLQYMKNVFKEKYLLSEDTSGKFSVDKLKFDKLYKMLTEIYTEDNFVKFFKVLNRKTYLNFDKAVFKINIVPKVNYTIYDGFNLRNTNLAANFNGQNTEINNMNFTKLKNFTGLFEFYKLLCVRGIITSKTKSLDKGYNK

Compound | IC50 (Plasmodium falciparum [1]) [nM] | IC50 (Plasmodium falciparum [2]) [nM] | IC50 (Plasmodium falciparum [3]) [nM] | IC90 (Plasmodium falciparum [1]) [nM] | inhibition [4] [%] | IC90 (Plasmodium falciparum [2]) [nM] | IC90 (Plasmodium falciparum [3]) [nM] | IC90 (Plasmodium falciparum [5]) [nM] | IC50 (HepG2) [nM] | selectivity ratio [6] | selectivity ratio [7] | selectivity ratio [8] | half-life at 10 µM [9] [h] | half-life at 10 µM [10] [h] | IC50 (Plasmodium falciparum [11]) [nM] | IC50 (Plasmodium falciparum [5]) [nM] | Ratio IC50 (Plasmodium falciparum [12]) | t1/2 (Liver) [h] | t1/2 (Liver microsomes) [h]
C[C@@H]1CC[C@H]2[C@@H](C)C(=O)O[C@@H]3O[C@@]4(C)CC[C@@H]1[C@]32OO4 [ARTEMISININ] | 13 | 6.7 | 9 | – | – | – | – | – | – | – | – | – | – | – | – | – | – | – | –
CCN(CC)CCCC(C)Nc1ccnc2cc(Cl)ccc12 (centres undefined) [CHLOROQUINE PHOSPHATE] | – | – | – | 476 | 7 | 942 | 19.2 | 602 | – | – | – | – | – | – | – | – | – | – | –
CC(C)(C)c1ccc(CNCCNc2ccnc3cc(Cl)ccc23)cc1 | 24.7 | 42.4 | 24.2 | – | 47 | – | – | – | 10400 | 429 | 419 | 245 | – | – | – | – | – | – | –
CC(C)(C)c1ccc(CNCCCNc2ccnc3cc(Cl)ccc23)cc1 | 31.9 | 48.4 | 21.7 | – | 50.3 | – | – | – | 2170 | 100 | 68 | 45 | – | – | – | – | – | – | –
Fc1ccc(CNCCNc2ccnc3cc(Cl)ccc23)cc1 | 55.2 | 45.8 | 26.4 | – | 68 | – | – | – | 16000 | 608 | 291 | 350 | – | – | – | – | – | – | –
Clc1ccc2c(NCCCNCc3ccccc3)ccnc2c1 | 39.9 | 52.2 | 17.2 | – | 51.8 | – | – | – | 2910 | 169 | 73 | 56 | 1 | 1 | – | – | – | – | –
O[C@@H](c1cc(C(F)(F)F)nc2c(C(F)(F)F)cccc12)[C@H]1CCCCN1 (racemic) | – | – | – | – | 28 | – | 43.6 | – | – | – | – | – | – | – | 51.1 | – | – | – | –
Clc1ccc2c(NCCNCc3cccnc3)ccnc2c1 | 109 | 225 | 53.4 | – | 25 | – | – | – | 95900 | 1800 | 882 | 426 | – | – | – | – | – | – | –
Clc1ccc2c(NCCNCc3ccncc3)ccnc2c1 | 204 | 375 | 60.7 | – | 24 | – | – | – | 153000 | 2530 | 752 | 409 | – | – | – | – | – | – | –
Clc1ccc2c(NCCCNCc3ccc(Br)cc3)ccnc2c1 | 6.18 | 5.93 | 3.95 | 7.66 | 68 | 7.41 | 4.45 | 12.1 | 4950 | – | – | – | 1 | 1 | 7.16 | 7.91 | – | – | –
Fc1ccc(CNCCCNc2ccnc3cc(Cl)ccc23)cc1 | 29.4 | 49.4 | 13.1 | – | 50.1 | – | – | – | 5430 | 415 | 185 | 110 | – | – | – | – | – | – | –
Clc1ccc2c(NCCNCc3ccc(Br)cc3)ccnc2c1 | 9.98 | 9.47 | 4.1 | – | 69 | – | – | – | 6580 | 1610 | 660 | 695 | 1 | 1 | – | – | 4 | – | –
COc1ccc(CNCCNc2ccnc3cc(Cl)ccc23)cc1 | 16.1 | 14.3 | 3.22 | – | 18 | – | – | – | 5820 | 1810 | 362 | 406 | – | – | – | – | 4 | 0.1 | 0.45
Clc1ccc2c(NCCNCc3ccccc3)ccnc2c1 | 7.38 | 10.9 | 6.41 | 9.3 | 52 | – | 9.62 | 12.5 | 19400 | – | – | – | – | 1 | 9.94 | 9.3 | – | 0.383 | –
COc1ccncc1CNCCNc1ccnc2cc(Cl)ccc12 | 7.29 | 19 | – | – | 19 | – | – | – | – | – | – | – | – | – | – | – | – | 0.383 | 0.633
Clc1ccc2c(NCCCNCc3ccncc3)ccnc2c1 | 76.4 | 204 | 8.65 | – | 42.3 | – | – | – | 35900 | 4150 | 469 | 176 | – | – | – | – | – | 0.15 | 0.15
COc1ccncc1CNCCCNc1ccnc2cc(Cl)ccc12 | 53.2 | 86.9 | 4.76 | – | 43.2 | – | – | – | 4970 | 1040 | 93 | 57 | 1 | 1 | – | – | – | – | –
COc1ccc(CNCCCNc2ccnc3cc(Cl)ccc23)cc1 | 50.6 | 56.2 | 6.18 | – | 14 | – | – | – | 4810 | 778 | 95 | 86 | – | – | – | – | – | 0.3 | 1
Clc1ccc2c(NCCCNCc3cnccc3Cl)ccnc2c1 | 31 | 73 | 25.7 | – | 35.9 | – | – | – | 3760 | 146 | 121 | 52 | – | – | – | – | – | 0.317 | 0.267
Clc1ccc2c(NCCCNCc3cccnc3)ccnc2c1 | 73.4 | 260 | – | – | 39.9 | – | – | – | 23300 | – | 317 | 90 | 1 | 1 | – | – | – | – | –
Clc1ccc2c(NCCNCc3cnccc3Cl)ccnc2c1 | 83.3 | 141 | 63.8 | – | 23 | – | – | – | 6500 | 102 | 78 | 46 | – | – | – | – | – | 0.617 | 0.167
